In ChEMBL document CHEMBL3286242, “Design, synthesis and biological evaluation of arylcinnamide hybrid derivatives as novel anticancer agents” (Eur J Med Chem, 2014) one finds IC50 and inhibition data, which are given here for 21 molecules.

One assay relates to LoVo. Nature of the assay: Cytotoxicity against human LoVo cells assessed as growth inhibition after 72 hrs by MTT assay. Format: functional, cell-based.
Another assay deals with Tubulin (Bos taurus) (UniProt Q6B856+Q862L2+Q862F3). As to the kind of experiment: Inhibition of bovine brain tubulin polymerization at 20 uM by turbidimetry. The method in brief:
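Purified bovine brain tubulin (10 μM) preincubated with compound in glutamate buffer at 30 °C, cooled to 0 °C, GTP added, then warmed to 30 °C in cuvettes; assembly followed turbidimetrically; concentrations up to 20 μM.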

Another assay relates to MCF7. As to the kind of experiment: Cytotoxicity against human MCF7 cells assessed as growth inhibition after 72 hrs by MTT assay. Format: functional, cell-based. The note with it: MCF7, 72 h.
The test system of a further assay is HT-29. Nature of the assay: Cytotoxicity against human HT-29 cells assessed as growth inhibition after 72 hrs by MTT assay. It counts as functional, cell-based. Particulars: HT-29, 72 h.
The next assay deals with HeLa. As to the kind of experiment: Cytotoxicity against human HeLa cells assessed as growth inhibition after 72 hrs by MTT assay. Format: functional, cell-based.
The test system of the next assay is Jurkat. Nature of the assay: Cytotoxicity against human Jurkat cells assessed as growth inhibition after 72 hrs by MTT assay. It counts as functional, cell-based.
The next assay relates to CCRF-CEM. As to the kind of experiment: Cytotoxicity against human CEM cells assessed as growth inhibition after 72 hrs by MTT assay. It counts as functional, cell-based.
Assay [1] can be described thus: Cytotoxicity against human SEM cells assessed as growth inhibition after 72 hrs by MTT assay. It counts as functional, cell-based.
Assay [2] can be described thus: Cytotoxicity against human CEM/VBL100 cells assessed as growth inhibition after 72 hrs by MTT assay. It counts as functional, cell-based. The note with it: CEM/VBL100, 72 h.

Activity calls are given as the source filed them. No cut-off for these calls is given here.

Take `COc1cccc2c1C(=O)c1c(O)c3c(c(O)c1C2=O)C[C@@](O)(C(=O)CO)C[C@@H]3O[C@H]1C[C@H](N)[C@H](O)[C@H](C)O1` [DOXORUBICIN]: in the assay with LoVo, the half-maximal inhibitory concentration (IC50) amounted to 90 nM.
For the molecule `C=C(Br)C(=O)Nc1cccc(/C=C/C(=O)Nc2ccc(F)c(F)c2)c1`, the inhibition result at Tubulin (Bos taurus) was “inactive”. The 50% inhibitory concentration (IC50) in the assay on MCF7 was determined as 2690 nM; in the assay on HT-29, 8700 nM; in the assay with HeLa it was 1900 nM; with Jurkat it was 550 nM; with CCRF-CEM, 13 nM; in the assay with LoVo, 540 nM. In [1], the 50% inhibitory concentration (IC50) came to 90 nM.
For the molecule `C=C(Br)C(=O)Nc1cccc(/C=C/C(=O)Nc2ccc(OC)c(OC)c2)c1`, the inhibition entry at Tubulin (Bos taurus) is “inactive”. Also, the IC50 came to 2800 nM in the assay on MCF7; 1900 nM in the assay with HT-29; 560 nM with HeLa; 190 nM in the assay with Jurkat; 21 nM in the assay on CCRF-CEM; 150 nM with LoVo. In assay [1], the IC50 stood at 3 nM.
As to `C=C(Br)C(=O)Nc1cccc(/C=C/C(=O)Nc2ccc(F)cc2)c1`, the IC50 stood at 13600 nM in the assay with MCF7; 36600 nM in the assay on HT-29; 16800 nM in the assay on HeLa; 6200 nM in the assay with Jurkat; 16600 nM with CCRF-CEM; 4800 nM with LoVo. The half-inhibitory concentration (IC50) in [1] was 8400 nM.
With `C=C(Br)C(=O)Nc1cccc(/C=C/C(=O)NCc2ccc(C)cc2)c1`, the IC50 in the assay with MCF7 was 2200 nM; in the assay on HT-29, 2700 nM; in the assay with HeLa, 1700 nM; with Jurkat it was 740 nM; in the assay with CCRF-CEM, 550 nM; in the assay on LoVo it was 1900 nM. Moreover, the IC50 in [1] came to 1300 nM.
As to `COc1cc(NC(=O)/C=C/c2cccc(OCc3ccccc3)c2)cc(OC)c1OC`, the IC50 was 2400 nM in the assay on MCF7; 3600 nM in the assay on HT-29; 2200 nM in the assay on HeLa; 3500 nM in the assay on Jurkat; 17300 nM in the assay on CCRF-CEM; 21700 nM in the assay with LoVo. The half-inhibitory concentration (IC50) in assay [1] came to 8500 nM.
Consider `C=C(Br)C(=O)Nc1cccc(/C=C/C(=O)Nc2ccc(SC(F)(F)F)cc2)c1`, for which the IC50 turned out to be 30100 nM in the assay with MCF7; 39800 nM with HT-29; 19000 nM with HeLa; 30100 nM in the assay on Jurkat; 15300 nM with CCRF-CEM; 29300 nM with LoVo. Besides, in assay [1], the IC50 was 12700 nM.
For `C=C(Br)C(=O)Nc1cccc(/C=C/C(=O)Nc2ccccc2)c1`, the half-inhibitory concentration (IC50) in the assay with MCF7 was 27300 nM; in the assay on HT-29 it was 16600 nM; with HeLa, 7300 nM; with Jurkat, 5000 nM; in the assay on CCRF-CEM, 190 nM; in the assay with LoVo, 3900 nM. Besides, the concentration for half-maximal inhibition (IC50) in [1] amounted to 1100 nM.
On to `C=C(Br)C(=O)Nc1cccc(/C=C/C(=O)Nc2cc(OC)c(OC)c(OC)c2)c1`, for which the inhibition result on Tubulin (Bos taurus) was “inactive”. Further, the IC50 with MCF7 turned out to be 1800 nM; in the assay with HT-29 it was 2300 nM; in the assay on HeLa it was 880 nM; in the assay on Jurkat, 290 nM; in the assay on CCRF-CEM, 59 nM; with LoVo, 140 nM. Also, the IC50 in assay [1] stood at 18 nM.
Regarding `C=C(Br)C(=O)Nc1cccc(/C=C/C(=O)Nc2cc(OC)cc(OC)c2)c1`, the IC50 in the assay on MCF7 was determined as 3000 nM; in the assay on HT-29, 3600 nM; in the assay on HeLa, 2200 nM; in the assay with Jurkat, 980 nM; with CCRF-CEM, 11 nM; in the assay with LoVo, 1210 nM. Moreover, the IC50 in assay [1] came out at 40 nM.
For `COc1cccc(/C=C/C(=O)Nc2cc(OC)c(OC)c(OC)c2)c1`, the IC50 in the assay with MCF7 was 27000 nM; with HT-29, 44100 nM; in the assay with HeLa, 16500 nM; in the assay with Jurkat, 12500 nM; in the assay on CCRF-CEM, 23400 nM; in the assay on LoVo, 43000 nM. The concentration for half-maximal inhibition (IC50) in assay [1] came to 18200 nM.
`C=C(Br)C(=O)Nc1cccc(/C=C/C(=O)Nc2ccc(OCC)cc2)c1`: the half-inhibitory concentration (IC50) in the assay with MCF7 turned out to be 5500 nM; in the assay with HT-29 it was 3400 nM; in the assay with HeLa it was 2000 nM; with Jurkat, 930 nM; in the assay with CCRF-CEM it was 98 nM; with LoVo it was 850 nM. Further, in assay [1], the IC50 is 180 nM.
Regarding `C=C(Br)C(=O)Nc1cccc(/C=C/C(=O)Nc2ccc(OC)cc2)c1`, the inhibition result at Tubulin (Bos taurus) was “inactive”. Moreover, the IC50 was 2500 nM in the assay with MCF7; 2300 nM with HT-29; 790 nM with HeLa; 470 nM with Jurkat; 26 nM in the assay on CCRF-CEM; 550 nM in the assay with LoVo. Also, in [1], the IC50 turned out to be 70 nM.
On to `C=C(Br)C(=O)Nc1ccc(/C=C/C(=O)Nc2ccc(OC)cc2)cc1`, for which the concentration for half-maximal inhibition (IC50) in the assay on MCF7 is 3000 nM; in the assay with HT-29 it was 3100 nM; in the assay on HeLa, 1600 nM; in the assay with Jurkat, 1400 nM; with CCRF-CEM it was 22 nM; with LoVo, 60 nM. For the same molecule, in [1], the IC50 amounted to 80 nM.
In the case of `C=C(Br)C(=O)Nc1cccc(/C=C/C(=O)Nc2ccc(OC(F)(F)F)cc2)c1`, the IC50 was determined as 43300 nM with MCF7; 61200 nM in the assay on HT-29; 29000 nM with HeLa; 30300 nM in the assay with Jurkat; 13000 nM with CCRF-CEM; 30300 nM with LoVo. Also, the half-inhibitory concentration (IC50) in assay [1] was 19300 nM.
Turning to `C=C(Br)C(=O)Nc1cccc(/C=C/C(=O)Nc2cccc3ccccc23)c1`, the IC50 in the assay with MCF7 is 2800 nM; in the assay on HT-29 it was 6500 nM; in the assay with HeLa, 1400 nM; in the assay with Jurkat it was 680 nM; in the assay on CCRF-CEM, 1800 nM; in the assay on LoVo, 1160 nM. Further, in assay [1], the IC50 worked out at 830 nM.
As to `C=C(Br)C(=O)Nc1cccc(/C=C/C(=O)Nc2cccc(F)c2)c1`, the IC50 in the assay on MCF7 was found to be 3300 nM; in the assay with HT-29, 4600 nM; with HeLa it was 1200 nM; in the assay on Jurkat, 1000 nM; in the assay on CCRF-CEM, 26000 nM; in the assay on LoVo, 1000 nM. The IC50 in assay [1] turned out to be 620 nM.
With `COc1cc(NC(=O)/C=C/c2cccc(N)c2)cc(OC)c1OC`, the half-inhibitory concentration (IC50) with MCF7 turned out to be 55400 nM; with HT-29, 63100 nM; with HeLa, 53100 nM; in the assay on Jurkat it was 43300 nM; with CCRF-CEM, 40900 nM; in the assay with LoVo, 45200 nM. Moreover, the IC50 in assay [1] is 2810 nM.
On to `C=C(Br)C(=O)Nc1cccc(/C=C/C(=O)Nc2ccc(Cl)cc2)c1`, for which the half-maximal inhibitory concentration (IC50) with MCF7 was determined as 11000 nM; in the assay with HT-29, 7900 nM; in the assay on HeLa, 2800 nM; with Jurkat, 2600 nM; in the assay with CCRF-CEM, 460 nM; in the assay on LoVo, 5900 nM. Besides, the half-inhibitory concentration (IC50) in assay [1] is 1190 nM.
Take `C=C(Br)C(=O)Nc1cccc(/C=C/C(=O)Nc2ccc(C)cc2)c1`: the IC50 in the assay on MCF7 was 2500 nM; with HT-29 it was 1200 nM; in the assay on HeLa, 1500 nM; in the assay with Jurkat it was 240 nM; in the assay on CCRF-CEM it was 270 nM; with LoVo, 1500 nM. The IC50 in assay [1] amounted to 190 nM.
Take `CC[C@]1(O)C[C@@H]2CN(CCc3c([nH]c4ccccc34)[C@@](C(=O)OC)(c3cc4c(cc3OC)N(C)[C@H]3[C@@](O)(C(=O)OC)[C@H](OC(C)=O)[C@]5(CC)C=CCN6CC[C@]43[C@@H]65)C2)C1` [VINBLASTINE]: the 50% inhibitory concentration (IC50) in assay [2] was 21 nM.
